pKd: −log10 of the molar value. The source made the active and inactive calls. The rule behind the calls is not given here.
What was measured:
[1] = target: T1, SWI/SNF-related matrix-associated actin-dependent regulator of chromatin subfamily A member 2 (Homo sapiens, UniProt P51531); assay: Binding affinity to human SMARC2B expressed in BL21 (DE3)-R3-BirA cells assessed as change in melting temperature at 10 uM by sypro-orange dye-based differential scanning fluorimetric analysis; format: cell-based
Procedure, shortened: (§1)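 Thermal shift (DSF) screen of bromodomain proteins with compound at 10 μM; binding read as change in melting temperature (Tm shift).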

[2] = target: T2, SWI/SNF-related matrix-associated actin-dependent regulator of chromatin subfamily A member 4 (Homo sapiens, UniProt P51532); assay: Binding affinity to human SMARCA4 expressed in BL21 (DE3)-R3-BirA cells assessed as change in melting temperature at 10 uM by sypro-orange dye-based differential scanning fluorimetric analysis; format: cell-based; procedure, shortened: as §1
Protein polybromo-1 [3] = target: T3, Protein polybromo-1 (Homo sapiens, UniProt Q86U86); assay: Binding affinity to human PB1 isoform 4 expressed in BL21 (DE3)-R3-BirA cells assessed as change in melting temperature at 10 uM by sypro-orange dye-based differential scanning fluorimetric analysis; format: cell-based; procedure, shortened: as §1
Protein polybromo-1 [4] = target: T3, Protein polybromo-1; assay: Binding affinity to human PB1 isoform 2 expressed in BL21 (DE3)-R3-BirA cells assessed as change in melting temperature at 10 uM by sypro-orange dye-based differential scanning fluorimetric analysis; format: cell-based; procedure, shortened: as §1
Protein polybromo-1 [5] = target: T3, Protein polybromo-1; assay: Binding affinity to human PB1 isoform 5 expressed in BL21 (DE3)-R3-BirA cells assessed as change in melting temperature at 10 uM by sypro-orange dye-based differential scanning fluorimetric analysis; format: cell-based; procedure, shortened: as §1
Protein polybromo-1 [6] = target: T3, Protein polybromo-1; assay: Binding affinity to human PB1 isoform 3 expressed in BL21 (DE3)-R3-BirA cells assessed as change in melting temperature at 10 uM by sypro-orange dye-based differential scanning fluorimetric analysis; format: cell-based; procedure, shortened: as §1
[7] = target: T1, SWI/SNF-related matrix-associated actin-dependent regulator of chromatin subfamily A member 2; assay: Binding affinity to human SMARC2A expressed in BL21 (DE3)-R3-BirA cells assessed as change in melting temperature at 10 uM by sypro-orange dye-based differential scanning fluorimetric analysis; format: cell-based; procedure, shortened: as §1
[8] = target: T2, SWI/SNF-related matrix-associated actin-dependent regulator of chromatin subfamily A member 4; assay: Binding affinity to human SMARCA4 expressed in BL21 (DE3)-R3-BirA cells by isothermal titration calorimetry
[9] = Half life in PBS at pH 7.4 at 20 degC; format: ADME; settings: buffer
Protein polybromo-1 [10] = target: T3, Protein polybromo-1; assay: Binding affinity to human PB1 isoform 5 expressed in BL21 (DE3)-R3-BirA cells by isothermal titration calorimetry
Procedure, shortened: (§2)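 Absolute binding affinity measured by isothermal titration calorimetry on the bromodomain protein.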

Protein polybromo-1 [11] = target: T3, Protein polybromo-1; assay: Binding affinity to human PB1 isoform 2 expressed in BL21 (DE3)-R3-BirA cells by isothermal titration Calorimetry; procedure, shortened: as §2
Protein polybromo-1 [12] = target: T3, Protein polybromo-1; assay: Inhibition of chromatin binding to full length GFP-tagged PB1 expressed in human U2OS cells assessed as acceleration of FRAP half-recovery time at 1 uM incubated for 1 hr in presence of SAHA by FRAP assay; format: cell-based
Procedure, shortened: (§3)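 U2OS cells transfected with full-length GFP-PB1 and treated with SAHA to induce hyperacetylation. Mutant controls were PB1 N263A (second bromodomain) and N707F (fifth bromodomain). Read-out is FRAP half-recovery time (t½) from individual recovery curves, at least 20 cells per group, reported as mean ± SEM. Compared against WT with 2.5 μM SAHA.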

[13] = Cytotoxicity against mouse C3H10T1/2 cells assessed as cell viability up to 50 uM after 72 hrs by MTT assay; format: cell-based; settings: c3h 10t1/2, 72 h
Protein polybromo-1 [14] = target: T3, Protein polybromo-1; assay: Inhibition of chromatin binding to full length GFP-tagged PB1 expressed in human U2OS cells assessed as acceleration of FRAP half-recovery time at 100 nM incubated for 1 hr in presence of SAHA by FRAP assay; format: cell-based; procedure, shortened: as §3
C2C12 [15] = assay: Cytotoxicity against mouse C2C12 cells assessed as cell viability up to 50 uM after 72 hrs by MTT assay; format: cell-based; settings: c2c12, 72 h
[16] = Cytotoxicity against mouse C3H10T1/2 cells assessed as cell death at 100 uM after 72 hrs by MTT assay; format: cell-based; settings: c3h 10t1/2, 72 h
C3H 10T1/2 = assay: Inhibition of differentiation of mouse C3H10T1/2 cells to adipocytes assessed as lipid accumulation at 5 uM by oil red O staining-based assay; format: functional, cell-based
Procedure, shortened: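 C3H10T1/2 mesenchymal cells induced to differentiate to adipocytes with an adipogenic cocktail in the presence of compound; lipid droplet accumulation visualised by Oil Red O staining.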

[17] = target: T1, SWI/SNF-related matrix-associated actin-dependent regulator of chromatin subfamily A member 2; assay: Inhibition of chromatin binding to full length GFP-tagged wild type SMARCA2 expressed in human U2OS cells assessed as acceleration of FRAP half-recovery time incubated for 1 hr in presence of SAHA by FRAP assay; format: cell-based
Procedure, shortened: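 U2OS cells transfected with GFP-SMARCA2 (WT) and treated with SAHA to induce hyperacetylation, with compound given at several doses. The mutant control was GFP-SMARCA2 N1464F (acetyl-lysine-recognising asparagine).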

[18] = target: T1, SWI/SNF-related matrix-associated actin-dependent regulator of chromatin subfamily A member 2; assay: Binding affinity to human SMARCA2 expressed in BL21 (DE3)-R3-BirA cells by isothermal titration calorimetry
C2C12 [19] = assay: Inhibition of differentiation in mouse C2C12 cells assessed as suppression of MyHC expression at 5 uM by HRP-peroxidase-based immunocytochemistry; format: functional, cell-based
Procedure, shortened: (§4)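 C2C12 myoblasts grown with compound through differentiation, normally seen within 48 hours. Scored by cell fusion into myotubes (myotube length, nuclei per myotube) and MyHC expression relative to controls; myogenin monitored as an early marker.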

786-0 = assay: Antiproliferative activity against human 786-0 cells at 0.1 to 10 uM incubated for 24 to 72 hrs by MTT assay; format: functional, cell-based
Procedure, shortened: (§5)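 Clear cell renal carcinoma lines (786-O with wild-type PB1 expression; Rcc4 with PB1 downregulation) treated with compound; proliferation read-out.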

C2C12 [20] = assay: Cytotoxicity against mouse C2C12 cells assessed as cell death at 100 uM after 72 hrs by MTT assay; format: cell-based; settings: c2c12, 72 h
C2C12 [21] = assay: Inhibition of differentiation in mouse C2C12 cells assessed as shortening of myotubes with lower nuclei at 500 nM to 50 uM by HRP-peroxidase-based immunocytochemistry relative to control; format: functional, cell-based; procedure, shortened: as §4
RCC4 = assay: Antiproliferative activity against human RCC4 cells at 0.1 to 10 uM incubated for 24 to 72 hrs by MTT assay; format: functional, cell-based; procedure, shortened: as §5

T1 sequence (P51531 whole entry): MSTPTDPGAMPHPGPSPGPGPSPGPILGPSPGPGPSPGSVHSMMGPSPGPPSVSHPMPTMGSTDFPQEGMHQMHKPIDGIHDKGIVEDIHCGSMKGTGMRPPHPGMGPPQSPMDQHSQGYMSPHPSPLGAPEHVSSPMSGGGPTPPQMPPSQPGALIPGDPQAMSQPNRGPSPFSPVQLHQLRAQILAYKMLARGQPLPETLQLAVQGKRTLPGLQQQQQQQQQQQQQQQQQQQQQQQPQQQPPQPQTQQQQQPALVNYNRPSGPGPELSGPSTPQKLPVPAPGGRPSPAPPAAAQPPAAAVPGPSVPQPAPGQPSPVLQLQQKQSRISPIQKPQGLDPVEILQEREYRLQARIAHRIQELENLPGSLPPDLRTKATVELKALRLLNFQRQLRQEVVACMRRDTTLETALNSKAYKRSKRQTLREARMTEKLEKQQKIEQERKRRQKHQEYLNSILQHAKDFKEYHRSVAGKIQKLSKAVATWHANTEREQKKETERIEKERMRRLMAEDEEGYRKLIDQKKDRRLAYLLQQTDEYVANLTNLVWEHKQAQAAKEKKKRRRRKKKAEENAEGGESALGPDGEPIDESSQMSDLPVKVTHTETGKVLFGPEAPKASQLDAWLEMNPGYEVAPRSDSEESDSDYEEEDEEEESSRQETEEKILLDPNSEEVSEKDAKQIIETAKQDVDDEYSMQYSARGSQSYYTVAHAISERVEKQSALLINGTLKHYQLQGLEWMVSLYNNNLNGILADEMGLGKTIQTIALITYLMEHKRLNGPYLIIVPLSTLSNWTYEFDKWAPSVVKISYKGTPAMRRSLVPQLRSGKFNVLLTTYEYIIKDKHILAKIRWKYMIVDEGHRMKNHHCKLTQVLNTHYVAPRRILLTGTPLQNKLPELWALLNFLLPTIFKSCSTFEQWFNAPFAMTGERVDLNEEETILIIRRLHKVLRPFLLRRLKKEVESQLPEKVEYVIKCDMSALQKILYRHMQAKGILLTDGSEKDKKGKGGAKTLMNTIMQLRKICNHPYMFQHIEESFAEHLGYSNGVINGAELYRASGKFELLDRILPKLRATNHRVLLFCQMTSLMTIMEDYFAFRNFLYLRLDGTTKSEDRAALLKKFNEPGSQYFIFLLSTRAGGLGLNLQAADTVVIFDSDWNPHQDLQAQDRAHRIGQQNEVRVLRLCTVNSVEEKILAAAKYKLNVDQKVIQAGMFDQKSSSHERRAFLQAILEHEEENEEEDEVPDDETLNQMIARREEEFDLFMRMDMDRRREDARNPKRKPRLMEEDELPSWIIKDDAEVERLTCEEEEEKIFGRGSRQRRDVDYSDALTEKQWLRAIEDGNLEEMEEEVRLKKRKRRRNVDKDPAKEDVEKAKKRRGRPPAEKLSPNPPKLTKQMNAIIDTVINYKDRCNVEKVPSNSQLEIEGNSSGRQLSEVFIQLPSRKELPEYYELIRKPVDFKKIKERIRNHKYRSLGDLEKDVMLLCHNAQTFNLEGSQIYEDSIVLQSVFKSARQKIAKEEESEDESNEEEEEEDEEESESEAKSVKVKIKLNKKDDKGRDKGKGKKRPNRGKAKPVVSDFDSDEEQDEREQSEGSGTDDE
T2 sequence (P51532 whole entry, canonical isoform): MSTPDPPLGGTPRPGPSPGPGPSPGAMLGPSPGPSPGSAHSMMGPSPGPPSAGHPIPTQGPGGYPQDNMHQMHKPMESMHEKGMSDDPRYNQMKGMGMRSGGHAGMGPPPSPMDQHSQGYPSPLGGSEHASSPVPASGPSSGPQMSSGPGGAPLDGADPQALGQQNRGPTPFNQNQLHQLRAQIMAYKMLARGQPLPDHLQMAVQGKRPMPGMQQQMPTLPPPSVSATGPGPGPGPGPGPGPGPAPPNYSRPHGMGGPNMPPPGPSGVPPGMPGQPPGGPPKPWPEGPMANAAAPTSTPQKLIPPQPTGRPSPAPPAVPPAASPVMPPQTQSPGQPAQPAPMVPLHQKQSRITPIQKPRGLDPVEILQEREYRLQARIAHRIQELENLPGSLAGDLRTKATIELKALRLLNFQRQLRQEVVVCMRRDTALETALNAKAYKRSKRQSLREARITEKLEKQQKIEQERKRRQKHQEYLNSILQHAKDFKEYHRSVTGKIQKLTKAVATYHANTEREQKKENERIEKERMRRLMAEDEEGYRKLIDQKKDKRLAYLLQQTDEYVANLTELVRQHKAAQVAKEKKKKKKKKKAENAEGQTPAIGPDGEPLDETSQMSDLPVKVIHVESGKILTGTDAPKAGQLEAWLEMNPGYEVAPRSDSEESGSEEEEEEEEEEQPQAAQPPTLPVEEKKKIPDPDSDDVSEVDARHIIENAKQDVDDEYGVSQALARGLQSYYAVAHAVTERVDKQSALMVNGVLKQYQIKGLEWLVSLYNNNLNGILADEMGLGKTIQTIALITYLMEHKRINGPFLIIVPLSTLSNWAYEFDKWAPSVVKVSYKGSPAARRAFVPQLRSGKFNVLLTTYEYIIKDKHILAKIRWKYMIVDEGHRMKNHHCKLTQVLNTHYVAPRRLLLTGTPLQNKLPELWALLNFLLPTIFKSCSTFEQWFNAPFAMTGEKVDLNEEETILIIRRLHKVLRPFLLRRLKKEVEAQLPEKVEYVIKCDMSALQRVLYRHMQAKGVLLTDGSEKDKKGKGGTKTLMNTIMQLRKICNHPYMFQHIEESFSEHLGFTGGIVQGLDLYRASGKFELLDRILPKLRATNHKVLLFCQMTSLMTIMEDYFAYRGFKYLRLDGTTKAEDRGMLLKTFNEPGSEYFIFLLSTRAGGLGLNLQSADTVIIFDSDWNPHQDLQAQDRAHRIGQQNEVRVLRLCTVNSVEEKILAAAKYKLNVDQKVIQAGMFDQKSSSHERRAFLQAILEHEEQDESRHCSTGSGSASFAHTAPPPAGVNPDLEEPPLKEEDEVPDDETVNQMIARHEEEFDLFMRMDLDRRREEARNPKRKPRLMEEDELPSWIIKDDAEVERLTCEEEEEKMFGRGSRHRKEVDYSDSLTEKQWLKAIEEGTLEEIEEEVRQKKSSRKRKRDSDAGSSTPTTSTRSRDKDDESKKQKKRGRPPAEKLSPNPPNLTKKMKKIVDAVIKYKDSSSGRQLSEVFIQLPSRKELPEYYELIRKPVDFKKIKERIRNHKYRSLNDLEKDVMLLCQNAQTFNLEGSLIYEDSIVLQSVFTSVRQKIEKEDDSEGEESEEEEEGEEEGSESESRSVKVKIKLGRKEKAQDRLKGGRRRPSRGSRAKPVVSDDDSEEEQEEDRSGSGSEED
T3 sequence (Q86U86 whole entry, canonical isoform): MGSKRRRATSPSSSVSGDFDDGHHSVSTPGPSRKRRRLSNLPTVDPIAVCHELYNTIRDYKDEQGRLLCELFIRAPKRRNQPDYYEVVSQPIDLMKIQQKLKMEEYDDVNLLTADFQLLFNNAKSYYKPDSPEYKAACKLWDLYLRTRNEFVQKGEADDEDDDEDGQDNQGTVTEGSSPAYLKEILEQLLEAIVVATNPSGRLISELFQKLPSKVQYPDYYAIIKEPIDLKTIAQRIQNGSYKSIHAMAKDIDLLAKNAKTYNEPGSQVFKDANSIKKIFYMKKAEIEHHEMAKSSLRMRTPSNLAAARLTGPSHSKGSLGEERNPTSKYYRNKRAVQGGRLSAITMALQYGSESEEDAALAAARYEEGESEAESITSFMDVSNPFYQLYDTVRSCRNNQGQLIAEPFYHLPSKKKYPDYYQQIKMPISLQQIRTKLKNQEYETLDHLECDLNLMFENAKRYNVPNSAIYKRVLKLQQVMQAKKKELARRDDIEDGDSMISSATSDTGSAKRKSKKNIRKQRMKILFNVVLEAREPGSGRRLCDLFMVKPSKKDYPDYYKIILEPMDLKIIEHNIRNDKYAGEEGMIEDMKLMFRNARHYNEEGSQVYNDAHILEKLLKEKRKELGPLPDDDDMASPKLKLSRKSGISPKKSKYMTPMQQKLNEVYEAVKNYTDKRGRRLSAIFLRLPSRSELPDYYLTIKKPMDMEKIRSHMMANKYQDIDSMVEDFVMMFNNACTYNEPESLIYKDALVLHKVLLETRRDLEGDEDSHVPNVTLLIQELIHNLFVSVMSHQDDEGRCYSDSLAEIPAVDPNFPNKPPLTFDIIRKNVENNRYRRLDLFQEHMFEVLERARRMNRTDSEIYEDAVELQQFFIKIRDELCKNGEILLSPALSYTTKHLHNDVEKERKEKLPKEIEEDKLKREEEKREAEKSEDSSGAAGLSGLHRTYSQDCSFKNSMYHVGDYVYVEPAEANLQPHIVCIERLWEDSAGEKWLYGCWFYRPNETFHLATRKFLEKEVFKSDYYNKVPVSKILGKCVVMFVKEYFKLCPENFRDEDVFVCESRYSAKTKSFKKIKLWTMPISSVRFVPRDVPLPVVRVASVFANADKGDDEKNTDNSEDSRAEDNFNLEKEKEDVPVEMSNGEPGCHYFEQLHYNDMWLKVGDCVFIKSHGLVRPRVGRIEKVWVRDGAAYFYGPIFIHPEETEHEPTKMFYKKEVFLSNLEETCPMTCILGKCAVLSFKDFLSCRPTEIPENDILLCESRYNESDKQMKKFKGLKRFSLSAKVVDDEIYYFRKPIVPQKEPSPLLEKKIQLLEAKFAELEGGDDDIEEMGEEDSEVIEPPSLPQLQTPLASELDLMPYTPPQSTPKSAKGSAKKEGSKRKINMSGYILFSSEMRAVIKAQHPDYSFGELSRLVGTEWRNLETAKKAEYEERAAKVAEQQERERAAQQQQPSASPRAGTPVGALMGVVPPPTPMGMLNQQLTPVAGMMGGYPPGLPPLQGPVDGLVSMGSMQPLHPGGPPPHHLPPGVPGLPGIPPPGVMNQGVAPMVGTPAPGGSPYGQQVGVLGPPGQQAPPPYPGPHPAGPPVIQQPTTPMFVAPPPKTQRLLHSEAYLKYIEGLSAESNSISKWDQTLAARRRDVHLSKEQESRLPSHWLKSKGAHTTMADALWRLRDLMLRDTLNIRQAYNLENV

SMILES | ΔTm [1] [°C] | ΔTm [2] [°C] | ΔTm (Protein polybromo-1 [3]) [°C] | ΔTm (Protein polybromo-1 [4]) [°C] | ΔTm (Protein polybromo-1 [5]) [°C] | ΔTm (Protein polybromo-1 [6]) [°C] | ΔTm [7] [°C] | also measured
CC(C)(C)OC(=O)N1CCN(/C=C/C(=O)c2ccccc2O)C2(CC2)C1 | 4.1 | 6.1 | 0.6 | 2.2 | 7.6 | 0.9 | 7.5 | –
O=C(/C=C/N1CCc2cn[nH]c2C1)c1ccccc1O | 4.8 | 7 | 1.2 | 4.1 | 7.8 | 1.7 | 7.8 | –
O=C(/C=C/N1CCN(c2ncccn2)CC1)c1ccccc1O | 1.1 | 2.9 | 0.6 | 0.7 | 4.6 | 0.3 | 2.9 | –
O=C(/C=C/N1CCc2c(ncnc2NC2CC2)C1)c1ccccc1O | – | 7.7 | 2.4 | 6.7 | 9.1 | 3.5 | – | pKd [8]: 7.31; t1/2 [9]: 20 h; pKd (Protein polybromo-1 [10]): 7.55; pKd (Protein polybromo-1 [11]): 6.82
O=C(/C=C/N1CCCC1)c1ccccc1O | 3 | 4.7 | 0.7 | 2.3 | 5.7 | 1.1 | 5.5 | –
O=C(/C=C/N1CC2CCC(CC2)C1)c1ccccc1O | 2 | 3.8 | 2 | 5.2 | 6.6 | 3.3 | 5.1 | –
C#CCNc1ccnc(N2C[C@H]3C[C@@H]2CN3/C=C/C(=O)c2cccc(OC)c2O)n1 | -0.4 | 0.7 | – | – | -0.4 | – | 0.7 | inhibition (Protein polybromo-1 [12]): inactive
O=C(/C=C/N1CCC(c2cc[nH]n2)CC1)c1ccccc1O | 3.9 | 6.3 | 1 | 3.2 | 6.9 | 1.8 | 8.2 | –
O=C(/C=C/N1CCc2c(ccnc2N[C@H]2CC[C@H](O)CC2)C1)c1ccccc1O | 2.4 | 6.1 | 0.4 | 2.5 | 8.3 | 1.1 | 5.4 | –
CN(C)c1ncnc2c1CCN(/C=C/C(=O)c1ccccc1O)C2 | 2.2 | 3.4 | 1.2 | 3.5 | 5.1 | 1.3 | 4.1 | –
CC(C)(C)c1nc2c(n1CC1CC1)CCN(/C=C/C(=O)c1ccccc1O)C2 | 3.8 | 5.8 | 1.2 | 3.8 | 8 | 1.5 | 5.9 | –
CN(C)/C=C/C(=O)c1ccccc1O | 2 | 3.3 | 0.7 | 2 | 4.9 | 0.5 | 4.8 | –
COc1cccc(C(=O)/C=C/N2CCCC2)c1O | -0.4 | 0.7 | 0.3 | 0.1 | 0.4 | 0 | 0.7 | –
O=C(/C=C/N1[C@H]2CC[C@@H]1c1ncnc(NC3CC3)c1C2)c1ccccc1O | – | 7.4 | 2.1 | 5.9 | 9.3 | 6.4 | 8.5 | inhibition (Protein polybromo-1 [12]): Active; Activity [13]: Non-toxic; inhibition (Protein polybromo-1 [14]): inactive; Activity (C2C12 [15]): Non-toxic; Activity [16]: 50%; inhibition (C3H 10T1/2): Active; inhibition [17]: Dose-dependent effect; pKd [18]: 7.43; inhibition (C2C12 [19]): Active; Activity (786-0): inactive; Activity (C2C12 [20]): 50%; inhibition (C2C12 [21]): Active; Activity (RCC4): inactive
O=C(/C=C/N1CCN(c2cccc(OCc3ccncc3)n2)CC1)c1ccccc1O | 3.7 | 7.5 | 1.3 | 0.9 | 7 | 0.7 | 7.4 | –
O=C(/C=C/N1CCc2c(ncn2Cc2ccccc2)C1)c1ccccc1O | 3 | 5.3 | 1.6 | 4.6 | 8 | 1.9 | 5.8 | –
